Assay outcomes (PubChem)
Sampled rows, rich in hits. Any-hit rate of the full collection: about 3.6%.
AHR activator – activates the human aryl hydrocarbon receptor; P35869; AHR-responsive luciferase reporter cells, luminescence; activation, % at 5 µM; 320,000 compounds, 2.5% hits; in the data active means activation above about 47%;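 further: 0% = vehicle wells and 100% = reference agonist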
Hsp70 act – Hsp70 transcriptional activation, primary screen | HeLa Hsp70 promoter luciferase reporter, luminescence; scaled: vehicle 0, proteasome-inhibitor control 100% | activation, % at 10 µM | 200,000 compounds, 0.04% hits | AID 1203;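 active means activation above the mean across all tested compounds plus 3 SD, cutoff set per campaign, cut at about 5.5% in these data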;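 further: 100% = MG132 at 30 µM as the positive control and 0% = DMSO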
STAT3 activator – activators of IL-6 induced STAT3 signaling; 190,000 compounds, 0.91% hits; U3A cells, IL-6 STAT3-luciferase reporter, luminescence; 100% = signal with IL-6 EC80 alone; activation (% of control), % at 5.6 µM; AID 871;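 active means activation above the screen-wide mean of compound activation plus 3 SD, cut at about 130% in these data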;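 further: 0% = background luminescence of wells with medium and substrate only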
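Material: STAT3-luciferase reporter U3A cells; Probe or stimulus: IL-6 (33 ng/mL); Incubation: compound pre-incubation 1 h before IL-6, then 6 h stimulation at 37 °C; Technique: luminescence from STAT3-driven luciferase reporter; Evaluation: % activation versus median of IL-6-stimulated wells; Controls: IL-6-only high control.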
HSF1 inh – HSF1 inhibition; 300,000 compounds, 0.77% hits; AID 2098; NIH3T3-HGL HSE-luciferase, MG132-induced, luminescence 8 h; active compounds read low; activity change, negative = inhibition, % at 7.5 µM (by protocol);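 active means more than half of replicate wells show activity change below -50%, luminescence cut by over half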;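 further: luciferase reports HSF-1 transcriptional activity via heat shock element; 0% = median of DMSO wells and -100% = zero luminescence signal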
PolyA inh – inhibitors of polyadenylation in S. cerevisiae. 300,000 compounds, 0.02% hits. S. cerevisiae SKY197-pL101 polyadenylation reporter, beta-gal luminescence; efflux-impaired pdr1/pdr3 knockout yeast; score 100 = 6 SD above DMSO. activity score, % at 12 µM;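 active means lowest replicate activity score at least 50, where 100 means six control SD above control mean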;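 further: yeast exposed to compound for 9 h at 30 °C; higher score means more reporter readthrough which indicates perturbed polyadenylation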
PERK inh – human PERK inhibition, primary cell-based screen | inhibition, % at 5.6 µM | AID 1416 | CHO PERK-DD fusion, SEAP luminescence translation reporter | 220,000 compounds, 0.17% hits | Q9NZJ5;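 active means inhibition above the mean inhibition of all tested compounds plus 3 SD, set separately per screening campaign, cut at about 2.9% in these data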;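 further: PERK kinase domain activated by AP20187 dimerizer at 100 nM; 0% = DMSO with dimerizer and 100% = rapamycin at 8.4 µM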
Target sequence (Q9NZJ5 whole entry, looked up, the tested form may be a part): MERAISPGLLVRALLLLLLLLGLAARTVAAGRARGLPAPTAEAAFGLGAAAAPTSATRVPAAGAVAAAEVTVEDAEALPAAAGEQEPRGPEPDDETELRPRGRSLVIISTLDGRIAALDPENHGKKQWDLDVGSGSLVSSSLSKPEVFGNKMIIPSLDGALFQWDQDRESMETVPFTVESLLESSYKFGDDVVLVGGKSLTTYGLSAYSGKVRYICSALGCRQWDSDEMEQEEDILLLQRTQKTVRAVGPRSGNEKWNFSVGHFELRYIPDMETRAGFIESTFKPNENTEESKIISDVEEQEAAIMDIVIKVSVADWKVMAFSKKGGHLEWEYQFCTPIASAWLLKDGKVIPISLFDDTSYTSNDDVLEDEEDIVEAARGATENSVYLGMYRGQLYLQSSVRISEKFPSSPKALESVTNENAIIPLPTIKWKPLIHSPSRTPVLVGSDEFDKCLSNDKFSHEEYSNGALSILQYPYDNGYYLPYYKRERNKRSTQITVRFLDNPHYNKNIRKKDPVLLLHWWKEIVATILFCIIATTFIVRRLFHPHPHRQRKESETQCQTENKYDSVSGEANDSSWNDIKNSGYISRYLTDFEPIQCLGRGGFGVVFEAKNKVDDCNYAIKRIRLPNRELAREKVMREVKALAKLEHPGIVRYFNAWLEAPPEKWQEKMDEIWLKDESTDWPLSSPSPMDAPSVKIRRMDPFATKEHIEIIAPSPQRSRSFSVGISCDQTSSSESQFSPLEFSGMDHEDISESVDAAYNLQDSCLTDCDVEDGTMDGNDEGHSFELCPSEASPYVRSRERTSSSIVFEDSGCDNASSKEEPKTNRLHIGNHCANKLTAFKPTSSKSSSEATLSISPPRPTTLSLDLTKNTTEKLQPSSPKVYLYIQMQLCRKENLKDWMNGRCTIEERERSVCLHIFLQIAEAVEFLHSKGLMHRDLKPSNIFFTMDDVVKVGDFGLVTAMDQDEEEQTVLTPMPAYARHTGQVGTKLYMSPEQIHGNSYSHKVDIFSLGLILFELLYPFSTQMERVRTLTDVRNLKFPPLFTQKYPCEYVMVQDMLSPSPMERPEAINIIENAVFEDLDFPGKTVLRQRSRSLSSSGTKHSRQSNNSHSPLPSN
* marks the source's active call; other numbers are inactive results; ? = inconclusive; . = no result shown.

SMILES	AHR activator	Hsp70 act	STAT3 activator	HSF1 inh	PolyA inh	PERK inh
CCC1(C(=O)OC)CCc2c(cc(OC)c3ccccc23)C1=O (stereo unspecified)	54*	.	.	-7	-11	1
N#C/C(=C\c1ccccn1)c1ccccn1	24	.	.	-60*	4	.
CCCOc1ccc(C(=O)CCNC(Cc2c[nH]c3ccccc23)C(=O)O)cc1 (stereo unspecified)	6	.	.	2	4	.
CSCC[C@H](NC(=O)C1CCN(S(=O)(=O)c2ccc(C)cc2)CC1)C(=O)NCc1ccco1	2	0	98	5	-1	0
COc1ccccc1C(=O)N/C(=C\c1cn(S(=O)(=O)N(C)C)c2ccccc12)C(=O)NCCN1CCOCC1	0	.	.	-80*	11	.
Cc1ccc(-c2nc3ccccc3c(C(=O)NCc3cccs3)c2C)cc1	23	0	143*	3	-2	-1
O=C1Nc2c(ccc(Cl)c2Cl)C(=O)C1(F)c1ccccc1 (stereo unspecified)	92*	.	.	-7	-18	0
NC(=O)CN(C/C=C/c1ccccc1)C/C=C/c1ccccc1	55*	.	.	-4	-1	.
CCSc1nnc(NC(=O)/C=C/c2ccco2)s1	60*	0	94	14	1	0
CN=c1scc(-c2ccccc2F)n1/N=C/c1ccc[nH]1	-3	0	9	-87*	-5	0
CNC(=S)N(CCc1c(C)[nH]c2ccc(OC)cc12)Cc1cc(OC)c(OC)c(OC)c1	16	0	96	-2	-8	-1
Cc1nnc(-c2cnn(C)c2N)n1Cc1cccc(Cl)c1	54*	0	107	6	8	0
CCOc1cc(/C=C\[N+](=O)[O-])ccc1OCC(=O)Nc1ccccc1C	3	0	110	-62*	-61	0
Cc1c(C(=O)Nc2c(C)n(C)n(-c3ccccc3)c2=O)oc2ccc(Cl)cc12	51*	.	.	-3	-12	.
COc1ccc(S(=O)(=O)NCC2CCCN(C(=O)CC3CCCC3)C2)cc1 (stereo unspecified)	3	0	98	-1	3	0
Cc1cccc(NC(=O)c2ccc(OCc3c(C)noc3C)cc2)n1	-3	.	.	.	.	.
Cc1ccc2c(c1)nnn2C1CCN(CC(=O)NNC(=O)c2ccco2)CC1	1	0	96	3	.	0
CCNC(=S)N/N=C/c1cn(Cc2ccccc2F)c2ccccc12	51*	0	107	8	-7	-1
Cc1cc(Nc2ccccc2)n(-c2ccccc2)n1	3	0	102	9	2	1
O=C(COc1ccc(Cl)cc1Cl)NN1C(=O)C2C3C=CC(C3)C2C1=O (stereo unspecified)	-2	.	.	-4	5	1
CCOc1cc(N2CCOCC2)c(OCC)cc1NC(=O)Cn1[nH]c(=O)c2ccccc2c1=O	5	0	97	-3	21	2
Cc1cc(C[n+]2cc(Br)ccc2N)c2ncccc2c1	11	.	.	-1	-1	1
Cc1c(C(=O)NNC(=O)c2ccccc2O)oc2ccc(Br)cc12	51*	.	.	6	-3	.
CCNC(=S)N(CCc1ccccc1C)Cc1cc2cc(OC)c(OC)cc2[nH]c1=O	57*	0	99	1	-7	0
COc1cc(/C=N/NC(=O)c2ccc(-c3ccccc3)cc2)cc(OC)c1OC	11	0	134*	-26	9	-1
SMILES	AHR activator	Hsp70 act	STAT3 activator	HSF1 inh	PolyA inh	PERK inh
COC(=O)c1ccc(NC(=O)c2ccc3nc(C)sc3c2)cc1	-10	.	.	-68*	-7	.
O=C(CSc1nnc(CNC(=O)c2ccccc2)o1)NCCc1ccccc1	4	.	.	?	11	.
COc1ccc2nc(Cl)c(C#N)cc2c1	2	0	107	-65*	-11	1
C(=N\Nc1nc2ccccc2[nH]1)/c1cccc2cccnc12	42	.	.	-15	-5	-1
CN(C)/C=N/C1=C(C#N)C(c2cccs2)c2ccc3ccccc3c2O1 (stereo unspecified)	.	0	126	.	.	1
COc1cc(C(=O)NCc2cccc(Cl)c2)ccc1OCC(=O)N1CCOCC1	-2	.	.	3	12	.
CCN(CC(=O)Nc1c(F)cccc1F)C(=O)c1ccc(COc2ccccc2)o1	-1	.	.	-2	8	.
